According to ChEMBL document CHEMBL1148429, “Penicillin-derived inhibitors that simultaneously target both metallo- and serine-beta-lactamases” (Bioorg Med Chem Lett, 2004):
Converted amounts (≈) assume the structure as drawn.

Tests used:
Pseudomonas aeruginosa [1] = assay: Synergistic activity against SPM-1 beta lactamase produced by Pseudomonas aeruginosa in presence of piperacillin (1:1) and compound 5c; S = susceptible
Pseudomonas aeruginosa [2] = assay: Synergistic activity against VIM-7 beta lactamase produced by Pseudomonas aeruginosa presence of piperacillin (1:1) and compound 5c; R = Resistant
Pseudomonas aeruginosa [3] = assay: Synergistic activity against VIM-1 beta lactamase produced by Pseudomonas aeruginosa presence of piperacillin (1:1) and compound 5c; S = susceptible
Pseudomonas aeruginosa [4] = assay: Synergistic activity against VIM-1 beta lactamase produced by Pseudomonas aeruginosa presence of piperacillin (1:1); R = Resistant
Pseudomonas aeruginosa [5] = assay: Synergistic activity against SPM-1 beta lactamase produced by Pseudomonas aeruginosa in presence of piperacillin (1:1); R = Resistant
Pseudomonas aeruginosa [6] = assay: Synergistic activity against VIM-7 beta lactamase produced by Pseudomonas aeruginosa presence of piperacillin (1:1); R = Resistant
Escherichia coli [7] = assay: Synergic activity against IMP-1 beta lactamase produced by Escherichia coli in presence of piperacillin (1:1) and compound 5c; S = susceptible; assay type: functional
How it was run: (§1)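 Synergy with piperacillin against metallo-β-lactamase-producing strains (IMP-1; SPM-1, VIM-1 or VIM-7 carriers). The initial screen used […] at a 1:1 antibiotic:inhibitor ratio. Inhibitor was tested with tazobactam or DVR-II-183 added as a serine β-lactamase inhibitor, or without one.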

Escherichia coli [8] = assay: Synergic activity against IMP-1 beta lactamase produced by Escherichia coli in presence of piperacillin (1:1); R = Resistant; assay type: functional
Escherichia coli [9] = assay: Synergic activity against IMP-1 beta lactamase produced by Escherichia coli in presence of Piperacillin and Tazobactam; S = susceptible; assay type: functional
How it was run: as §1

Beta-lactamase TEM = Beta-lactamase TEM (Escherichia coli, UniProt P62593); assay: Beta-Lactamase inhibitory activity against representative class A (TEM-1) serine enzyme
Sequence of Beta-lactamase TEM (P62593 whole entry): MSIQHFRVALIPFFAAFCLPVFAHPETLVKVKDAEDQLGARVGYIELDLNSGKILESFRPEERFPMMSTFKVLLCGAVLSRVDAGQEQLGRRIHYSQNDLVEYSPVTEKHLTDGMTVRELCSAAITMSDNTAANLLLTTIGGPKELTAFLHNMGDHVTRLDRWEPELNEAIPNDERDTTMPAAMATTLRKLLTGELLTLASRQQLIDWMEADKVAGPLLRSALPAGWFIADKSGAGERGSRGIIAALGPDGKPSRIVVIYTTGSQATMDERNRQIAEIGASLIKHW
How it was run: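 Serine β-lactamase assay: inhibitor preincubated with enzyme for 4 min in 100 µL, then an aliquot transferred into dilute nitrocefin substrate (1 mL final). IC50 is expressed as the inhibitor concentration in the 100 µL incubation, from multiple experiments.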

[10] = target: T1, Metallo-beta-lactamase type 2 (Bacillus cereus, UniProt P14488); assay: Inhibition of class B (BCII) metallo-beta-lactamase representative enzyme
T1 sequence (P14488 whole entry): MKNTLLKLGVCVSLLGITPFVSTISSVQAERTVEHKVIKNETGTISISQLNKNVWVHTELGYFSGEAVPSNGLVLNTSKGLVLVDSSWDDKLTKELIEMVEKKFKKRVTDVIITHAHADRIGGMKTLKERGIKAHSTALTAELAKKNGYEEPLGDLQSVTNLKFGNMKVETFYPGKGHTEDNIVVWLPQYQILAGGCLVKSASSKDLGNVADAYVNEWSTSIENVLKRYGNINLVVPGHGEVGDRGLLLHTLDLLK
How it was run: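 BCII metallo-β-lactamase assay: inhibitor and enzyme incubated together for 4 min in 970 µL, then concentrated nitrocefin added to 1 mL final volume. IC50 determined from nitrocefin hydrolysis.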

Pseudomonas aeruginosa [11] = assay: Synergistic activity against VIM-7 beta lactamase produced by Pseudomonas aeruginosa in presence of Piperacillin and Tazobactam; R = Resistant
Beta-lactamase L1 = Beta-lactamase L1 (Stenotrophomonas maltophilia, UniProt P52700); assay: Beta-Lactamase Inhibition of metallo-beta-lactamase representative class B (L1) enzyme
Sequence of Beta-lactamase L1 (P52700 whole entry): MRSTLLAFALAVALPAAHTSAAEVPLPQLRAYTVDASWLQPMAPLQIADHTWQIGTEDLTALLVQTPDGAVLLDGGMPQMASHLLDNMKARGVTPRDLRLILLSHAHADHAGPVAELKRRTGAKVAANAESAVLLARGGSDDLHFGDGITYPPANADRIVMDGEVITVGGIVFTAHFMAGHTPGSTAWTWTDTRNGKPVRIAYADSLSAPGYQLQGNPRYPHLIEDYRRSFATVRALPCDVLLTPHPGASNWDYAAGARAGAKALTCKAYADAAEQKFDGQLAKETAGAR
How it was run: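 For the metallo enzyme, inhibitor and enzyme were preincubated for 4 min. Concentrated nitrocefin was then added to give the final assay volume, and IC50 was determined.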

[12] = target: Beta-lactamase TEM (Escherichia coli) (UniProt P62593); assay: Beta-Lactamase inhibitory activity against representative class A (TEM-1) serine enzyme from Escherichia coli ATCC 35218 in presence of Piperacillin
Sequence of Beta-lactamase TEM (Escherichia coli) (P62593 whole entry): as the sequence (P62593 whole entry) above
How it was run: (§2)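 MIC of piperacillin against β-lactamase-producing strains, with the piperacillin concentration varied and the inhibitor held constant at […].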

Pseudomonas aeruginosa [13] = assay: Synergistic activity against VIM-1 beta lactamase produced by Pseudomonas aeruginosa in presence of Piperacillin and Tazobactam; R = Resistant
[14] = target: Beta-lactamase (Escherichia coli K-12) (UniProt P00811)
Sequence of Beta-lactamase (Escherichia coli K-12) (P00811 whole entry): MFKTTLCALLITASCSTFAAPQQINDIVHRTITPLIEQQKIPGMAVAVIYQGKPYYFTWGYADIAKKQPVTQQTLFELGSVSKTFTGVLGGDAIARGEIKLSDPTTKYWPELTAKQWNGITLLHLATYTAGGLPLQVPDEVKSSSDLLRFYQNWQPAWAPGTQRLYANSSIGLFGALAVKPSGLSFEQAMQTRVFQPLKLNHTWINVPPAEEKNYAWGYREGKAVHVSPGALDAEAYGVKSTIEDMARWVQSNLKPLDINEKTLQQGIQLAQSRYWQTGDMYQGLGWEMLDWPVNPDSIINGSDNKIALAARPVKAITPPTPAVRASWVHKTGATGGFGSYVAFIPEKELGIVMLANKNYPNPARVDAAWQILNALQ

Staphylococcus aureus = assay: Antibacterial activity was determined against the Staphylococcus aureus ATCC 29213 in presence of Piperacillin; assay type: functional
How it was run: as §2

Pseudomonas aeruginosa [15] = assay: Synergistic activity against SPM-1 beta lactamase produced by Pseudomonas aeruginosa in presence of Piperacillin and Tazobactam; R = Resistant

SMILES	IC50 (Beta-lactamase TEM) [µM]	IC50 [10] [µM]	IC50 (Beta-lactamase L1) [µM]	MIC [12] [µg/mL]	MIC [14] [µg/mL]	MIC (Staphylococcus aureus) [µg/mL]	also measured
C[C@@]1(COC(=O)Cc2ccc(O)c(O)c2)S[C@@H]2/C(=C\c3ccccn3)C(=O)N2[C@H]1C(=O)O							Activity (Pseudomonas aeruginosa [1]): Susceptible; Activity (Pseudomonas aeruginosa [2]): Resistant; Activity (Pseudomonas aeruginosa [3]): Susceptible; Activity (Pseudomonas aeruginosa [4]): Resistant; Activity (Pseudomonas aeruginosa [5]): Resistant; Activity (Pseudomonas aeruginosa [6]): Resistant; Activity (Escherichia coli [7]): Susceptible; Activity (Escherichia coli [8]): Resistant
CC1(C)S[C@@H]2[C@H](CS)C(=O)N2[C@H]1C(=O)O	601	2.9	32.1	> 128	2 (≈ 8.09 µM)	2	Activity (Escherichia coli [9]): Susceptible; Activity (Pseudomonas aeruginosa [11]): Resistant; Activity (Pseudomonas aeruginosa [13]): Resistant; Activity (Pseudomonas aeruginosa [15]): Resistant
CC1(C)S[C@@H]2[C@H](S)C(=O)N2[C@H]1C(=O)O	> 1000	17.8	41.4	> 128	2 (≈ 8.57 µM)	8	
CC1(C)S[C@@H]2[C@@H](S)C(=O)N2[C@H]1C(=O)O	988	17.2	36.9	> 128	2 (≈ 8.57 µM)	8	
CC1(C)[C@H](C(=O)O)N2C(=O)[C@H](S)[C@H]2S1(=O)=O	69.2	106	7.6	> 128	2 (≈ 7.54 µM)	8	
O=C(O)c1cccc(C(=O)O)n1 [DIPICOLINIC ACID]		21.8	7.8				
CC1(C)S[C@@H]2[C@@H](CO)C(=O)N2[C@H]1C(=O)O	275	> 200	> 200	> 128	4 (≈ 17.3 µM)	8	
